Experimental findings from ChEMBL document CHEMBL2346548, “Design, synthesis, and structure-activity relationship studies of tryptanthrins as antitubercular agents” (J Nat Prod, 2013) are described below.

Data set [1] in a line: Oral bioavailability in Sprague-Dawley rat at 20 mg/kg. Format: ADME, organism-based. Particulars: in vivo; call rule not given here.
Data set [2] is described as follows: Permeability across basolateral to apical side in human Caco2 cells incubated for 1 hr at 37 degC by HPLC-MS/MS method. Format: ADME, cell-based. The note with it: Caco-2. A general note: Passage across Caco-2 layers is used to estimate intestinal permeability.
The nature of data set [3]: Metabolic stability in human liver microsomes assessed as parent compound remaining at 1 uM incubated for 1 hr by HPLC-MS/MS method. The note with it: read-out: Stability. Type of data set: ADME, Microsome. In a few lines:
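Pooled mixed-gender human liver microsomes (0.3 mg/mL protein), 1 μM compound with NADP-regenerating system in phosphate buffer pH 7.4, 1 h at 37 °C; parent measured at start and end by HPLC-MS/MS; duplicate means.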
(In general: Liver microsomes are a subcellular fraction often used to study metabolism.)

A short description of data set [4]: Clearance in Sprague-Dawley rat at 5 mg/kg, iv. Type of data set: ADME, organism-based. Also on record: dose 5 mg/kg, route intravenous. Particulars: in vivo. In a few lines:
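Male Sprague-Dawley rats (n = 3), single 5 mg/kg iv dose as solution in PEG300/DMSO 50:50; plasma sampled 0.083–24 h, LC-MS bioanalysis; noncompartmental analysis, means.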

Data set [5] is described as follows: Half life in Sprague-Dawley rat at 20 mg/kg, po. Type of data set: ADME, organism-based. Also on record: dose 20 mg/kg, route oral. The note with it: in vivo.
The subject of data set [6] is Mycobacterium tuberculosis. Put plainly: Antitubercular activity against Mycobacterium tuberculosis Erdman ATCC 35801 infected in C57BL/6 mouse assessed as viable bacterial load in lung at 200 mg/kg/day through gavage 5 days per week for 4 weeks starting on 10th day post-infection (reference value: 6.49 +/- 0.10 log10CFU/lung). Type of data set: functional.
Data set [7] concerns Mycobacterium tuberculosis. Put plainly: Antitubercular activity against non-replicating Mycobacterium tuberculosis H37Rv incubated for 10 days by LORA method. Format: functional. Particulars: 240 h. In a few lines: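 H37Rv carrying pFCA-luxAB was adapted to low oxygen by gradual self-depletion in a sealed, slowly stirred flask. It was then exposed to compounds for 10 days under anaerobic conditions. Cultures recovered for 28 h in ambient oxygen before n-decanal substrate was added and luminescence read. MIC was the lowest concentration giving a 90% reduction in luminescence versus untreated controls.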

Data set [8] concerns Vero. Put plainly: Cytotoxicity against african green monkey Vero cells. Format: cell-based, Chlorocebus sabaeus. The note with it: Chlorocebus sabaeus, Vero; read-out: IC50.
For data set [9], the system named is Salmonella typhimurium. Put plainly: Toxicity in Salmonella typhimurium TA100 assessed as compound level per well causing cytotoxicity at 0.25 to 240 ug/well in presence of rat liver S9 fraction. Format: organism-based. The note with it: salmonella enterica subsp. enterica serovar typhimurium. In a few lines:
(§1)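 MicroAmes: strains preincubated with or without Aroclor-induced rat liver S9, duplicate wells, six concentrations 0.25–250 μg equivalents/well; DMSO vehicle, 4-nitroquinoline-N-oxide (−S9) and 2-aminoanthracene (+S9) positive controls; revertant colonies counted; cytotoxicity noted as reduced revertants or background lawn; precipitation recorded.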

Data set [10] is described as follows: Cmax in Sprague-Dawley rat at 20 mg/kg, po. Type of data set: ADME, organism-based. Also on record: dose 20 mg/kg, route oral. Particulars: in vivo.
A short description of data set [11]: Efflux ratio in human Caco2 cells incubated for 1 hr at 37 degC by HPLC-MS/MS method. Format: ADME, cell-based. Particulars: Caco-2.
The test system of data set [12] is Salmonella typhimurium. Put plainly: Mutagenicity in Salmonella typhimurium TA100 assessed as mean revertant colonies at 0.25 to 240 ug/well in presence of rat liver S9 fraction. Format: toxicity, organism-based. The note with it: salmonella enterica subsp. enterica serovar typhimurium. In a few lines:
as §1

Data set [13] in a line: Tmax in C57BL/6 mouse at 40 mg/kg, po formulated in 0.1% SLS. Details: dose 40 mg/kg, route oral. Particulars: in vivo. Type of data set: ADME, organism-based. In a few lines: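 Female C57BL/6 mice, single 40 mg/kg oral gavage; three mice per time point; plasma at 30 min to 24 h, LC-MS; noncompartmental parameters reported as means.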
Data set [14] relates to Salmonella typhimurium. Put plainly: Mutagenicity in Salmonella typhimurium TA98 assessed as mean revertant colonies at 0.25 to 240 ug/well in absence of rat liver S9 fraction. Particulars: salmonella enterica subsp. enterica serovar typhimurium. Format: toxicity, organism-based. In a few lines: as §1

≈ marks a conversion by molar mass, not a printed value.

A word on the bioavailability: it is dose-corrected exposure relative to a reference, in per cent. For orientation: Papp B→A means the apparent permeability from the basolateral to the apical side of a cell layer. The clearance is the rate of elimination divided by the concentration. The half-life is the time in which the quantity being followed falls by half. Broadly, the MIC90 is an inhibitory concentration at the 90% level, which refers to growth in some studies and to a panel of isolates in others. For orientation: IC50 means the point on the concentration scale where inhibition reaches its midpoint. A word on the Cmax: it is the highest concentration seen after dosing. Broadly, the efflux ratio is a quotient of directional permeabilities that is used to spot active efflux. A word on the Tmax: it is the time at which the peak concentration occurs. `O=C1C2=Nc3ccccc3CN2c2ccc(Cl)cc21` yielded a bioavailability in data set [1] of 8%. Besides, the apparent permeability from basolateral to apical (Papp B→A) at 1 h in data set [2] worked out at 20.8 ×10⁻⁶ cm/s. Also, the remaining at 1 h, 1 µM in [3] is 53%. In addition, the clearance in [4] was 92.8 mL/min/kg. Moreover, the half-life in [5] is 3.33 h. The log10cfu in data set [6] turned out to be 6.58. This compound showed an MIC90 in data set [7] of 24 µg/mL (≈ 89.3 µM). In addition, in [8], the IC50 came to 40 µg/mL (≈ 149 µM). The Activity result in data set [9] is reported as “>= 2.5 ug”; in data set [12] it was “Non-toxic”; in [14], “Non-toxic”. Moreover, the highest level in data set [10] (Cmax) was 50 ng/mL. Moreover, in [11], the efflux ratio at 1 h was more than 1. In addition, the Tmax in [13] amounted to 1 h.
